Measured values from different studies.
Target: Ephrin type-B receptor 3 (EPHB3, Homo sapiens, UniProt P54753)
Residues used in one study (P54753 34-998): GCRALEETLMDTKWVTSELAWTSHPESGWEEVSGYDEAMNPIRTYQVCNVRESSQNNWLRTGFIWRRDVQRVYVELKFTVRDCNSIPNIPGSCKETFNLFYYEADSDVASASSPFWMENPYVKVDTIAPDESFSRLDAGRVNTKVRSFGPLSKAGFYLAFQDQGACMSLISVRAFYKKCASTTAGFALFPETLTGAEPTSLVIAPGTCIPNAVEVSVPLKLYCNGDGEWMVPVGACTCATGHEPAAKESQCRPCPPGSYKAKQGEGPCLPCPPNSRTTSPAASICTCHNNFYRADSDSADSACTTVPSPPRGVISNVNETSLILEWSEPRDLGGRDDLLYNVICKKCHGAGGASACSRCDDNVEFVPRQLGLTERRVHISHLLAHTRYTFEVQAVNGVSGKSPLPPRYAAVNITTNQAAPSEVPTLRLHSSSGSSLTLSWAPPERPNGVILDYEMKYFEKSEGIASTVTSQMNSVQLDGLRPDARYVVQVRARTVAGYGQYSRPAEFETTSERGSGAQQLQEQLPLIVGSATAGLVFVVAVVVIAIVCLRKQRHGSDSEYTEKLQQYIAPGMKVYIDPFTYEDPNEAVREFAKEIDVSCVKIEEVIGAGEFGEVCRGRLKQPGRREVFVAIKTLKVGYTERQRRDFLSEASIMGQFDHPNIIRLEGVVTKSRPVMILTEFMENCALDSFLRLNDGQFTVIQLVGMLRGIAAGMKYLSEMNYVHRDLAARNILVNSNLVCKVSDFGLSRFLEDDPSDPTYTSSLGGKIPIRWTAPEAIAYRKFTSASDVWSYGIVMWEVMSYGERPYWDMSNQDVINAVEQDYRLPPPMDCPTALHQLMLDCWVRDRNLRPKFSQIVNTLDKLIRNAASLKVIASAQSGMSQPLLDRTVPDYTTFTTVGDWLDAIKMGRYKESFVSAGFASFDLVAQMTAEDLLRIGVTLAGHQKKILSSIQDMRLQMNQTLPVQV

`COc1cc2nccc(Oc3ccc(NC(=O)Nc4ccc(F)cc4F)c(F)c3)c2cc1OC` has a ΔTm of 5 to 10 °C (thermal stability, DSF; 10 µM).
The activity vs control of `Cc1cc(NC(=O)c2cccc3cc(-c4cccc5[nH]nc(N)c45)ccc23)ccc1F` is reported as 88% (enzyme activity, inhibitor; 0.1 µM).
For `COc1cccc(CNC(=O)c2nc3scc(COCc4ccc(C(=O)O)cc4)c3c(=O)[nH]2)c1`, the remaining binding was 85.4% (cell-free assay, competition with immobilised ligand; 1 µM).
For `Cn1c(=O)n(-c2ccc(C(C)(C)C#N)cc2)c2c3cc(-c4cnc5ccccc5c4)ccc3ncc21`, the remaining activity was 117% (enzyme activity, inhibitor; 10 µM).
For `CN(C(=O)c1ccccc1)c1cc(N(C)c2ccc3c(c2)CCc2ccc(C(=O)NCCN4CCOCC4)cc2C3=O)ccc1F`, the remaining binding was 94% (cell-free assay, competition with immobilised ligand; 1 µM).
For `CCCOc1ccc(OC)c(F)c1C(=O)c1ccc(C(=O)N[C@@H]2CNC[C@H]2NC(=O)c2ccc3[nH]ncc3c2)cc1`, the remaining activity was 102% (enzyme activity, inhibitor; 10 µM).
With `Cc1ccc(C(=O)NCc2ccsc2)cc1C#Cc1cn(C(C)C)c2ncnc(N)c12` the activity vs control was 100% (enzyme activity, inhibitor; 1 µM).
With `Clc1ccc(Nc2nnc(Cc3ccncc3)c3ccccc23)cc1` the remaining signal was 65.1% (cell-free assay; 0.5 µM).
`O=C(Nc1cnn(-c2csc(C(=O)NC3COC3)c2)c1)Nc1ccccc1Cl` gave a remaining activity of 95.6% (enzyme activity, inhibitor; 5 µM).
For `Nc1nc(Nc2ccccc2)sc1C(=O)c1c(F)cccc1F`, the remaining activity was 59% (enzyme activity, inhibitor; 10 µM).
`CNC(=O)c1cc(Oc2ccc(NC(=O)Nc3ccc(Cl)c(C(F)(F)F)c3)cc2)ccn1` gave an inhibition of 38% (enzyme activity, inhibitor; 10 µM).
The remaining binding of `CCCOc1ccc([C@@H]2[C@@H](C(=O)O)[C@H](c3ccc4c(c3)OCO4)CN2CC(=O)Nc2c(CC)cccc2CC)cc1` is reported as 96% (cell-free assay, competition with immobilised ligand; 1 µM).
`Nc1ncnc2occ(-c3ccc(NC(=O)Nc4cc(C(F)(F)F)ccc4F)cc3)c12` gave a remaining signal of 0% (cell-free assay; 20 µM).
The inhibition of `CCN(CC)CCNC(=O)c1c(C)[nH]c(/C=C2\C(=O)Nc3ccc(F)cc32)c1C` is reported as 10% (enzyme activity, inhibitor; 10 µM).
`CCC(=N\O)/C(C)=C/c1ccc(F)cc1` has a remaining binding of 75% (cell-free assay, competition with immobilised ligand; 1 µM).
`COc1ccnn2ncc(-c3ccnc(N(C)C)n3)c12` gave a remaining binding of 100% (binding; 1 µM).
With `O=C(NC[C@@H]1[C@H]2CN(C(=O)OCc3cc(C(F)(F)F)cc(C(F)(F)F)c3)C[C@@H]12)c1ccc2[nH]nnc2c1` the remaining binding was 81% (cell-free assay, competition with immobilised ligand; 1 µM).
With `CC/C(=N\NC(=O)NCc1cccc(O)c1)c1ccc(O)c(C)c1O` the inhibition was 0.6% (enzyme activity, inhibitor; 0.1 µM).
The remaining signal of `C#Cc1cccc(Nc2ncnc3cc(OCCOC)c(OCCOC)cc23)c1` is reported as 58% (cell-free assay; 0.5 µM).
With `O=c1nc(-c2ccccn2)sc2ccccc12` the remaining binding was 100% (cell-free assay, competition with immobilised ligand; 1 µM).
